Measurements reported in PMC9574854 (Journal of Medicinal Chemistry, 2022).

Columns and labels:
[1] = HepG2 CellTiter-Glo cytotoxicity assay; assay type: cell-based, human; conditions: human, HepG2 cells
Procedure, shortened: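 HepG2 cells were grown in DMEM with 10% FBS, 1% NEAA and 1% L-glutamine, without antibiotics. They were seeded at 4000 cells/well and left overnight at 37 °C, 5% CO₂. Test compound was added at 200 nM or 2 μM, in quadruplicate, with DMSO held constant, for 48 h. Viability was read by CellTiter-Glo 2 luminescence. % viability is the average of two experiments.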

[2] = molecular target: T1, PfPK6 (Plasmodium falciparum, UniProt Q8IDW1); assay: KinaseSeeker split luciferase assay on PfPK6; assay type: biochemical; conditions: compared to IKK16
T1 sequence (Q8IDW1 1-305): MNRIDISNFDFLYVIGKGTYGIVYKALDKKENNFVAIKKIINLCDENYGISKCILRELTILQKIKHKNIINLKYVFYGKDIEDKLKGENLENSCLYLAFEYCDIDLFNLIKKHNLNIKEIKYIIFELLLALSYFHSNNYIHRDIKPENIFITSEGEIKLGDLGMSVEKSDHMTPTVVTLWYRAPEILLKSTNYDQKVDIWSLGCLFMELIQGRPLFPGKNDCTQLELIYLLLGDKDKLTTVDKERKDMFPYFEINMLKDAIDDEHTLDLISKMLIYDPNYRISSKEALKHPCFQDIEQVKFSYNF

[3] = molecular target: T2, PfGSK3 (Plasmodium falciparum, UniProt O77344); assay: KinaseSeeker split luciferase assay on PfGSK3; assay type: biochemical; conditions: screen at 1 μM
T2 sequence (O77344 1-440): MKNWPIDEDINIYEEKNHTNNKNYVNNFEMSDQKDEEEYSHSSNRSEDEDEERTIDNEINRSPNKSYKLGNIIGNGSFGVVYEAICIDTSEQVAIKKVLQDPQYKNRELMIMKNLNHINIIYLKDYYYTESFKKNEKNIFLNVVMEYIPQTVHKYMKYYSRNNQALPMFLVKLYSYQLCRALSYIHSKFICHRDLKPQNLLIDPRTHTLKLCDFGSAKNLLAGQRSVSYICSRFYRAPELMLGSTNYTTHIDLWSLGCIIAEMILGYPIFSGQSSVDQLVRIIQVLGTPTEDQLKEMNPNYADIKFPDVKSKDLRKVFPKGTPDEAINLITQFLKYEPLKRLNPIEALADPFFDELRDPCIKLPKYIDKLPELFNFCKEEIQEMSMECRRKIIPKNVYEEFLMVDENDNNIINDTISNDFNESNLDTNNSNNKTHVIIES
Procedure, shortened: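 Split-luciferase binding assay: lysate with Cfluc-PfGSK3 fusion plus Fos-Nfluc, incubated 2 h with test compound in DMSO (or DMSO control) and a kinase-specific probe. Luminescence was read immediately after luciferin reagent. % inhibition = (control − sample)/control × 100. Compounds were first counter-screened against split luciferase, then screened at 1 μM.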

c1ccc2sc(-c3ccnc(Nc4ccc(CN5CCC(N6CCCC6)CC5)cc4)n3)cc2c1 [Compound 12, 4-(Benzo[b]thiophen-2-yl)-N-(4-((4-(pyrrolidin-1-yl)piperidin-1-yl)methyl)phenyl)pyrimidin-2-amine]
viability at 48 h, 200 nM [1]: 100%
fold increase in potency on PfPK6 [2]: ~3 fold
activity on PfGSK3, in words [3]: abolished activity
